Drawing on ChEMBL document CHEMBL6177924, “Synthesis and antifungal evaluation of new azole derivatives containing 1,2,3-triazole” (RSC Med Chem, 2025), this text covers MIC50 and Activity for 23 compounds.

Converted amounts (≈) assume the structure as drawn. The source made the active and inactive calls. The rule behind the calls is not given here.

Data set [1] concerns Candida albicans. The data set can be described thus: Antifungal activity against drug sensitive Candida albicans SC5314 assessed as inhibition of fungal growth incubated for 24 hrs by CLSI protocol based microdilution method. The format is functional. In a few lines: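 Broth microdilution of log-phase C. albicans at 1×10^5 CFU/mL in Sabouraud liquid medium (SDB). Compounds serially diluted 5-fold to final 200-0.064 µg/mL, DMSO below 0.1%. Triplicate wells, 200 µL final volume, with growth, blank and fluconazole controls. Incubated 24 h at 30 °C, OD read at 630 nm; experiment repeated three times.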

For data set [2], the system named is Candida albicans. Briefly: Antifungal activity against drug resistant Candida albicans SC5314-FR assessed as inhibition of fungal growth incubated for 24 hrs by CLSI protocol based microdilution method. Type of data set: functional. In a few lines: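 Fluconazole-resistant strain derived from SC5314 by fluconazole exposure. Log-phase cells at 1×10^5 CFU/mL in SDB. Drug fivefold serial dilutions, 200–0.064 µg/mL final, DMSO <0.1%, triplicate wells, 200 µL. Incubated 30 °C for 24 h and read at OD630. Growth, blank and fluconazole controls included. Run three times.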

Data set [3] relates to Candida albicans. Briefly: Antifungal activity against Candida albicans SC5314 assessed as inhibition of fungal growth measured up to 48 hrs by time-killing curve analysis. The format is functional, organism-based. Summed up: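 Log-phase cells at 1×10^5 CFU/mL in SDB, 10 mL per group. Drug at 0.27, 0.53 or 1.06 µg/mL, plus fluconazole and untreated controls. Shaken 150 r/min at 30 °C. Samples taken at 0, 4, 8, 12, 24, 36 and 48 h and read at A630, triplicate wells. Absorbance plotted against time.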

Data set [4] has as its system Candida albicans. The data set can be described thus: Antifungal activity against Candida albicans assessed as inhibition of mycelia formation measured after 4 to 8 hrs by inverted microscopic analysis. Type of data set: functional, organism-based. As to conditions: time 4-8 hrs. Summed up: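 Hyphae induced in SD + 10% FBS or in Spider medium, log-phase cells at 1×10^5 CFU/mL. Drug at 0.27, 0.53 or 1.06 µg/mL, with fluconazole and drug-free controls, 1 mL per well in 24-well plates, triplicate. […], and mycelium formation viewed and photographed by inverted microscope at 4 and 8 h.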

In data set [5] the test system is Cell membrane. Briefly: Induction of cell membrane permeability in Candida albicans assessed as increase in red fluorescence incubated for 16 to 24 hrs by PI staining based fluorescence microscopic analysis. As to conditions: time 16-24 hrs. The format is subcellular. In a few lines:
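C. albicans at 1×10^5 CFU/mL in SDB grown with drug (0.27, 0.53, 1.06 µg/mL), fluconazole or no drug at 30 °C, 150 r/min, for 16-24 h. Cells washed and resuspended in PBS at 2×10^6 CFU/mL. Stained with propidium iodide (final 5 µg/mL) 30 min at room temperature in the dark, then washed. Imaged by fluorescence microscopy and fluorescence intensity measured.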

Data set [6] concerns Candida albicans. The data set can be described thus: Antibiofilm activity in Candida albicans SC5314 assessed as decrease in number of mycelia measured after 24 hrs by inverted microscopic analysis. Type of data set: functional, organism-based. In a few lines:
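Log-phase cells at 1×10^5 CFU/mL in RPMI1640 + 10% FBS allowed to adhere 90 min at 30 °C in 24-well plates. Excess medium removed, then 1 mL medium with or without drug (0.27, 0.53, 1.06 µg/mL; fluconazole group) added for 24 h at 30 °C. Crystal violet stain 30 min, PBS washes ×3, biofilm viewed by inverted microscope.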

Data set [7] relates to Cell membrane. Briefly: Induction of cell membrane permeability in Candida albicans assessed as increase in fluorescence intensity by multifunctional enzymatic assay. Type of data set: subcellular.
In data set [8] the test system is Candida albicans. Briefly: Induction of morphological changes in Candida albicans assessed as normal cell wall appearance incubated for 16 to 24 hrs by transmission electron microscopic analysis. The format is functional, organism-based. As to conditions: time 16-24 hrs. In a few lines:
(§1)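 Cells at 5×10^5 CFU/mL in SDB with drug (0.27, 0.53, 1.06 µg/mL), fluconazole or no drug. Shaken 150 r/min at 30 °C for 16–24 h, pelleted and PBS-washed. Fixed in 3% paraformaldehyde/2.5% glutaraldehyde at 4 °C, post-fixed in 1% OsO4, acetone-dehydrated and Epon-812 embedded. 60–90 nm sections stained with uranyl acetate and lead citrate, imaged by TEM.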

The subject of data set [9] is Candida albicans. Briefly: Induction of morphological changes in Candida albicans assessed as blurred spacing between cell wall and cell membrane incubated for 16 to 24 hrs by transmission electron microscopic analysis. The format is functional, organism-based. As to conditions: time 16-24 hrs. Summed up: as §1
For data set [10], the system named is Candida albicans. Briefly: Induction of morphological changes in Candida albicans assessed as loose distribution of cytoplasm incubated for 16 to 24 hrs by transmission electron microscopic analysis. Particulars: time 16-24 hrs. Type of data set: functional, organism-based. Summed up:
as §1

Data set [11] deals with Candida albicans. Briefly: Induction of morphological changes in Candida albicans assessed as absence of intracellular substance incubated for 16 to 24 hrs by transmission electron microscopic analysis. The format is functional, organism-based. As to conditions: time 16-24 hrs. Summed up:
as §1

In another data set the test system is 16HBE14o-. Briefly: Cytotoxicity against human 16HBE14o- cells assessed as reduction in cell viability 0.032 to 100 microg/ml incubated for 48 hrs by CCK8 assay. The format is toxicity, cell-based. As to conditions: dose 0.032-100 µg/ml. In a few lines:
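16HBE cells seeded in RPMI1640 + 10% FBS + 1% antibiotics and attached 24 h at 37 °C. Medium replaced with drug in fivefold dilutions from 100 µg/mL, with fluconazole, growth and blank controls. Incubated 48 h, then CCK8 reagent added and plates incubated for viability read-out.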

With `Clc1ccc(C(Cn2ccnc2)OCc2cn(Cc3ccc(Br)cc3)nn2)c(Cl)c1` (stereo unspecified), the results for the MIC50 with Candida albicans [1] and in the data set on Candida albicans [2] were 1.33 µg/mL (≈ 2.62 µM) and 9.03 µg/mL (≈ 17.8 µM), respectively.

Take `COc1ccc(C(=O)Cn2cc(COC(Cn3ccnc3)c3ccc(Cl)cc3Cl)nn2)cc1OC` (stereo unspecified): the MIC50 in the data set with Candida albicans [1] amounted to 16.6 µg/mL (≈ 32.2 µM); in the data set on Candida albicans [2] it was 58.6 µg/mL (≈ 113 µM).

As for `OC(Cn1cncn1)(Cn1cncn1)c1ccc(F)cc1F` [FLUCONAZOLE], the MIC50 with Candida albicans [1] was 1.52 µg/mL (≈ 4.96 µM); in the data set with Candida albicans [2], greater than 200 µg/mL. In addition, the outcome in the data set on Candida albicans [3], with Candida albicans [4], in the data set on Candida albicans [6], in the data set on Cell membrane [7], with Candida albicans [8] and in the data set with Candida albicans [9] was Active. The result with Candida albicans [10] and in the data set on Candida albicans [11] was Active. Further, the figures for the Activity entry in the data set on Cell membrane [5] and with 16HBE14o- were “Active; Small Amount Of Red Fluorescence Observed” and “Non-toxic”, respectively.

Turning to `O=C(Cn1cc(COC(Cn2ccnc2)c2ccc(Cl)cc2Cl)nn1)c1ccccc1` (stereo unspecified), the MIC50 with Candida albicans [1] is 1.61 µg/mL (≈ 3.53 µM); with Candida albicans [2], 23.4 µg/mL (≈ 51.3 µM).

Regarding `COC(=O)/C=C/c1ccc(Cn2cc(COC(Cn3ccnc3)c3ccc(Cl)cc3Cl)nn2)cc1` (stereo unspecified), the results for the MIC50 with Candida albicans [1] and in the data set with Candida albicans [2] were 16.5 µg/mL (≈ 32.2 µM) and 17.8 µg/mL (≈ 34.8 µM), respectively.

Turning to `CC(=O)Cn1cc(COC(Cn2ccnc2)c2ccc(Cl)cc2Cl)nn1` (stereo unspecified), the MIC50 in the data set with Candida albicans [1] was 90.8 µg/mL (≈ 230 µM); with Candida albicans [2] it was greater than 200 µg/mL.

Consider `C=CCn1cc(COC(Cn2ccnc2)c2ccc(Cl)cc2Cl)nn1` (stereo unspecified), for which the MIC50 was 29.4 µg/mL (≈ 77.8 µM) in the data set on Candida albicans [1] and 77.9 µg/mL (≈ 206 µM) with Candida albicans [2].

On to `Clc1ccc(Cn2cc(COC(Cn3ccnc3)c3ccc(Cl)cc3Cl)nn2)cc1` (stereo unspecified), for which the MIC50 is 1.78 µg/mL (≈ 3.85 µM) with Candida albicans [1] and 11 µg/mL (≈ 23.7 µM) with Candida albicans [2].

With `Fc1ccc(Cn2cc(COC(Cn3ccnc3)c3ccc(Cl)cc3Cl)nn2)cc1F` (stereo unspecified), the MIC50 worked out at 11.4 µg/mL (≈ 24.7 µM) in the data set on Candida albicans [1] and 21.4 µg/mL (≈ 46 µM) in the data set on Candida albicans [2].

Take `Clc1ccc(C(Cn2ccnc2)OCc2cn(C/C=C/c3ccccc3)nn2)c(Cl)c1` (stereo unspecified): the figures for the MIC50 in the data set with Candida albicans [1] and in the data set with Candida albicans [2] were 1.57 µg/mL (≈ 3.46 µM) and 11.5 µg/mL (≈ 25.2 µM), respectively.

In the case of `O=C(Cn1cc(COC(Cn2ccnc2)c2ccc(Cl)cc2Cl)nn1)c1ccccc1Cl` (stereo unspecified), the MIC50 in the data set with Candida albicans [1] was found to be 4.71 µg/mL (≈ 9.6 µM); in the data set on Candida albicans [2], 24.1 µg/mL (≈ 49 µM).

For `O=C(Cn1cc(COC(Cn2ccnc2)c2ccc(Cl)cc2Cl)nn1)c1ccc(Br)cc1` (stereo unspecified), the MIC50 in the data set with Candida albicans [1] came to 0.51 µg/mL (≈ 0.953 µM); in the data set with Candida albicans [2], 9.83 µg/mL (≈ 18.4 µM).

For `Cc1ccc(C(=O)Cn2cc(COC(Cn3ccnc3)c3ccc(Cl)cc3Cl)nn2)cc1` (stereo unspecified), the MIC50 with Candida albicans [1] turned out to be 3.34 µg/mL (≈ 7.1 µM); in the data set with Candida albicans [2], 26.2 µg/mL (≈ 55.6 µM).

As for `Clc1ccc(C(Cn2ccnc2)OCc2cn(Cc3ccc4ccccc4c3)nn2)c(Cl)c1` (stereo unspecified), the MIC50 in the data set on Candida albicans [1] turned out to be 1.57 µg/mL (≈ 3.28 µM); in the data set on Candida albicans [2], 4.57 µg/mL (≈ 9.55 µM).

For the compound `O=C(Cn1cc(COC(Cn2ccnc2)c2ccc(Cl)cc2Cl)nn1)c1ccc(F)cc1` (stereo unspecified), the MIC50 is 1.17 µg/mL (≈ 2.47 µM) with Candida albicans [1] and 15.9 µg/mL (≈ 33.6 µM) with Candida albicans [2].

Take `FC(F)(F)c1ccc(Cn2cc(COC(Cn3ccnc3)c3ccc(Cl)cc3Cl)nn2)cc1` (stereo unspecified): the MIC50 in the data set on Candida albicans [1] came to 9.77 µg/mL (≈ 19.7 µM); in the data set with Candida albicans [2], 15 µg/mL (≈ 30.1 µM).

Take `COC(=O)Cn1cc(COC(Cn2ccnc2)c2ccc(Cl)cc2Cl)nn1` (stereo unspecified): the MIC50 was 1.62 µg/mL (≈ 3.95 µM) with Candida albicans [1] and greater than 200 µg/mL in the data set on Candida albicans [2].

For `O=[N+]([O-])c1ccc(Cn2cc(COC(Cn3ccnc3)c3ccc(Cl)cc3Cl)nn2)cc1` (stereo unspecified), the MIC50 stood at 21.6 µg/mL (≈ 45.6 µM) in the data set with Candida albicans [1] and 72.4 µg/mL (≈ 153 µM) with Candida albicans [2].

For `O=C(Cn1cc(COC(Cn2ccnc2)c2ccc(Cl)cc2Cl)nn1)c1ccc(F)cc1F` (stereo unspecified), the MIC50 in the data set with Candida albicans [1] is 0.69 µg/mL (≈ 1.4 µM); in the data set on Candida albicans [2], 19.3 µg/mL (≈ 39.2 µM).

With `O=C(Cn1cc(COC(Cn2ccnc2)c2ccc(Cl)cc2Cl)nn1)c1ccc(Cl)cc1Cl` (stereo unspecified), the MIC50 with Candida albicans [1] was 8.72 µg/mL (≈ 16.6 µM); with Candida albicans [2] it was 19.9 µg/mL (≈ 37.9 µM).

On to `N#Cc1ccc(Cn2cc(COC(Cn3ccnc3)c3ccc(Cl)cc3Cl)nn2)cc1` (stereo unspecified), for which the MIC50 in the data set with Candida albicans [1] was found to be 26.1 µg/mL (≈ 57.6 µM); in the data set with Candida albicans [2], 93.2 µg/mL (≈ 206 µM).

For `ClCCn1cc(COC(Cn2ccnc2)c2ccc(Cl)cc2Cl)nn1` (stereo unspecified), the figures for the MIC50 in the data set with Candida albicans [1] and in the data set with Candida albicans [2] were 1.2 µg/mL (≈ 2.99 µM) and 14.1 µg/mL (≈ 35.3 µM), respectively.

With `Clc1ccc(C(Cn2ccnc2)OCc2cn(Cc3ccccc3)nn2)c(Cl)c1` (stereo unspecified), the MIC50 stood at 6.63 µg/mL (≈ 15.5 µM) with Candida albicans [1] and 21.5 µg/mL (≈ 50.2 µM) in the data set with Candida albicans [2].
